Data set [1] is described as follows: Binding affinity to p-glycoprotein.
Data set [2] in a line: Inhibition of gamma-secretase-mediated cleavage of human APP Swedish and London mutation expressed in HEK293 cells assessed as reduction in amyloid beta42 production after 4 hrs by ECL technology. Format: cell-based.
The species named for another data set is Homo sapiens. Nature of the data set: Protein binding in human plasma. To be noted: read-out: PPB (converted).
Data set [3] in a line: Ratio of drug level in brain to plasma in rat at 10 mg/kg, po. Format: ADME, organism-based. The arrangement: dose 10 mg/kg, route oral.
A short description of data set [4]: AUC in rat at 10 mg/kg, po after 6 hrs. It is filed as ADME, organism-based. Also on record: time < 6 hr, dose 10 mg/kg, route oral. To be noted: plasma. The essentials:
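Rats were dosed orally at 10 mpk in 20% HPBCD. AUC was measured over 6 h by the cassette-accelerated rapid rat screen (CARRS).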

Data set [5] can be described thus: Inhibition of gamma-secretase-mediated cleavage of human APP Swedish and London mutation expressed in HEK293 cells assessed as reduction in amyloid beta40 production after 4 hrs by ECL technology. Format: cell-based. The essentials:
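HEK293 cells expressing human APP with Swedish and London mutations were given fresh medium and incubated with inhibitor for 4 h. Ab40 was measured in 10 microliters of conditioned medium by ECL. Values are means of n = 2.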

For data set [6], the target named is Voltage-gated inwardly rectifying potassium channel KCNH2 (Homo sapiens, UniProt Q12809). As to the kind of experiment: Inhibition of human ERG at 30 uM.
Data set [7] can be described thus: Inhibition of gamma-secretase-mediated cleavage of human APP Swedish and London mutation expressed in HEK293 cell membrane. It is filed as cell-based.
Data set [8] can be described thus: Drug level in rat brain at 10 mg/kg, po after 6 hrs. The settings on record: read-out: Drug uptake. Format: ADME, organism-based. The arrangement: dose 10 mg/kg, route oral.
The target of a further data set is Cytochrome P450 3A4 (Homo sapiens, UniProt P08684). As to the kind of experiment: Inhibition of CYP3A4 preincubated for 30 mins. It is filed as ADME. In outline: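 CYP3A4 inhibition was determined after the compound was pre-incubated for 30 min.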
A short description of data set [9]: Permeability across human Caco-2 cells. It is filed as ADME, cell-based. The settings on record: read-out: permeability. A general note: Caco-2 monolayers are a common model of the intestinal barrier.
For data set [10], the system named is Mus musculus. Nature of the data set: Reduction of amyloid beta40 level in non-transgenic mouse plasma at 10 mg/kg, po after 3 hrs. It is filed as functional.
Data set [11] has as its system Mus musculus. As to the kind of experiment: Reduction of amyloid beta40 level in non-transgenic mouse brain at 10 mg/kg, po after 3 hrs. It is filed as functional.

Active and inactive are the calls of the source. The calls are words filed in the database; no cut-off is given here. A value given as a limit tells only on which side of the number the result lay.

Voltage-gated inwardly rectifying potassium channel KCNH2, sequence (Q12809 whole entry): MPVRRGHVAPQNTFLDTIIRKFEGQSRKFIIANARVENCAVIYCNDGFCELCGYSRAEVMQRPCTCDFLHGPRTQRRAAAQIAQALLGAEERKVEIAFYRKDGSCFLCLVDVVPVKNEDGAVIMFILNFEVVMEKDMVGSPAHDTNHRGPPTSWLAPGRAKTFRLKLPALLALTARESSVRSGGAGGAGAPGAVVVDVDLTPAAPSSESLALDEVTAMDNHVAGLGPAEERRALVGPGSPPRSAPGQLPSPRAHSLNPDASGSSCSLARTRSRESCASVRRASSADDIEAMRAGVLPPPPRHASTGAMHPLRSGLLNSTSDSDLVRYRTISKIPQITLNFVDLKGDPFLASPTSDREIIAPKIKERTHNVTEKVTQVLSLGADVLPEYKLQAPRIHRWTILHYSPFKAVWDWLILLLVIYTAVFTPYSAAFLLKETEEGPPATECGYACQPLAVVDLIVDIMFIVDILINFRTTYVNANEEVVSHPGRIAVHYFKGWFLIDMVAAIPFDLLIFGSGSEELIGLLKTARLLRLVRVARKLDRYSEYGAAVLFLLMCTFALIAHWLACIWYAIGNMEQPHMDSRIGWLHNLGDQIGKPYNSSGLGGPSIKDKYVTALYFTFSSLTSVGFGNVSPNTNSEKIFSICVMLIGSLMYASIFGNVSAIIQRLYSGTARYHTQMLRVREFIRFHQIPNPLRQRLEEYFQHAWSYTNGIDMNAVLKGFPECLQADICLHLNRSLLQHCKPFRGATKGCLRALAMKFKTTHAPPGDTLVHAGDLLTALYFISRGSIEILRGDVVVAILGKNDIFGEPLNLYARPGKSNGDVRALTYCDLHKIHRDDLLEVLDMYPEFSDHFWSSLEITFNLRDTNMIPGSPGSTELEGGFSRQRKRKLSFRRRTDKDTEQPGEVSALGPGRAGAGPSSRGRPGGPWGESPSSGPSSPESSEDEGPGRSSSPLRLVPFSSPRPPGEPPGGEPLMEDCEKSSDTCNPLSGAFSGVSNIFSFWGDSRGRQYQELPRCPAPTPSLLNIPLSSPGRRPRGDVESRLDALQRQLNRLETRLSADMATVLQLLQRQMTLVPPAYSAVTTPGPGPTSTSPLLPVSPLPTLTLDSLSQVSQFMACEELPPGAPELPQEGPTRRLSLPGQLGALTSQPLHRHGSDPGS
Cytochrome P450 3A4, sequence (P08684 whole entry): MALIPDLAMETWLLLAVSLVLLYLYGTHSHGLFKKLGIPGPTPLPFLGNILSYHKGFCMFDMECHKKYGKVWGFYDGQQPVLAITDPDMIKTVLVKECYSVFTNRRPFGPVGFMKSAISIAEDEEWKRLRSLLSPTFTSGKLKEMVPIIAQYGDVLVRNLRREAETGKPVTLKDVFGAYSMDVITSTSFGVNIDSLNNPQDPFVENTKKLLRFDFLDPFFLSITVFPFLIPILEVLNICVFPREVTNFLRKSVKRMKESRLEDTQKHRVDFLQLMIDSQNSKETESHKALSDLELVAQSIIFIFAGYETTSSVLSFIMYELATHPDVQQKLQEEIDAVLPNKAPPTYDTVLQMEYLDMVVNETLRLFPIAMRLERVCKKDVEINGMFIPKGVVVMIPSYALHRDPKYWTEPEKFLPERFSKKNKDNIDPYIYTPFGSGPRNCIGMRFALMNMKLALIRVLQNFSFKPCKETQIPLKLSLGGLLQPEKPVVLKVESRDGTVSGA

As for `CS(=O)(=O)NC[C@@H]1CCC[C@@]2(S(=O)(=O)c3ccc(C(F)(F)F)cc3)c3c(F)ccc(F)c3OC[C@@H]12`, the outcome in data set [1] was inactive. Also, the IC50 (in general, the concentration needed to halve the response being measured) in [2] was 3.6 nM; in data set [5] it was 12 nM; in [7], 13 nM; against Cytochrome P450 3A4, > 30000 nM. Moreover, in the data set filed under Homo sapiens, the fraction unbound is 0.019. Besides, in data set [3], the Kp (as a rule, tissue or fluid exposure divided by exposure in the circulation) stood at 0.73. Besides, in data set [4], the exposure (AUC) (in general, the area under the concentration-time curve, a measure of exposure) at 6 h was 2010 ng·h/mL. Besides, the “inhibition (INH)” value in data set [6] is “Not Active”. Further, the concentration at 6 h in [8] is 80 ng/g. Further, the Papp in data set [9] came out at 42.1 ×10⁻⁶ cm/s.
As for `O=S(=O)(NC[C@@H]1CCC[C@@]2(S(=O)(=O)c3ccc(Cl)cc3)c3c(F)ccc(F)c3OC[C@@H]12)C(F)(F)F`, the half-inhibitory concentration (IC50) was 9 nM in data set [2], 18 nM in [5] and 12 nM in data set [7]. Also, the inhibition in vivo – broadly, the change of the read-out against control, counted positive when it falls – at 10 mg/kg in the data set on Mus musculus [10] is 86%; with Mus musculus [11] it was 48%.
Regarding `CCS(=O)(=O)NC[C@@H]1CCC[C@@]2(S(=O)(=O)c3ccc(C(F)(F)F)cc3)c3c(F)ccc(F)c3OC[C@@H]12`, the half-maximal inhibitory concentration (IC50) stood at 1.6 nM in data set [2], 5.5 nM in [5] and 20 nM in data set [7].
For `O=S(=O)(N(C[C@@H]1CCC[C@@]2(S(=O)(=O)c3ccc(Cl)cc3)c3c(F)ccc(F)c3OC[C@@H]12)C1CC1)C(F)(F)F` the same measures were 9 nM, 21 nM and 15 nM.
On to `O=S(=O)(NC[C@@H]1CCC[C@@]2(S(=O)(=O)c3ccc(C(F)(F)F)cc3)c3c(F)ccc(F)c3OC[C@@H]12)C(F)(F)F`, for which the outcome in data set [1] was inactive. Besides, the half-inhibitory concentration (IC50) was 18.7 nM in data set [2], 40.6 nM in data set [5], 41.7 nM in data set [7] and > 30000 nM on Cytochrome P450 3A4. The fraction unbound in the data set filed under Homo sapiens is 0.001. The inhibition in vivo at 10 mg/kg was determined as 101% in the data set with Mus musculus [10] and 71% in the data set on Mus musculus [11]. For the same compound, the Kp in [3] was found to be 1.01. The compound further had an AUC at 6 h in data set [4] of 702 ng·h/mL. Also, the “inhibition (INH)” value in data set [6] is given as “Not Active”. Further, the concentration at 6 h in [8] was determined as 91 ng/g. In addition, the Papp in data set [9] is 23 ×10⁻⁶ cm/s.
For `O=S(=O)(NC[C@@H]1CCC[C@@]2(S(=O)(=O)c3ccc(Cl)cc3)c3c(F)ccc(F)c3OC[C@@H]12)C1CCCCC1`, the results for the IC50 in data set [2], in data set [5] and in data set [7] were 20 nM, 60 nM and 55 nM, respectively.
With `CCN(C[C@@H]1CCC[C@@]2(S(=O)(=O)c3ccc(Cl)cc3)c3c(F)ccc(F)c3OC[C@@H]12)S(=O)(=O)C1CC1`, the IC50 stood at 9 nM in data set [2], 25 nM in data set [5] and 20.5 nM in data set [7].
In the case of `CCOC(=O)CCS(=O)(=O)NC[C@@H]1CCC[C@@]2(S(=O)(=O)c3ccc(Cl)cc3)c3c(F)ccc(F)c3OC[C@@H]12`, the IC50 in data set [2] is 3 nM; in data set [5] it was 4 nM; in data set [7], 2 nM.
As for `O=S(=O)(NC[C@@H]1CCC[C@@]2(S(=O)(=O)c3ccc(Cl)cc3)c3c(F)ccc(F)c3OC[C@@H]12)C1CC1`, the IC50 was determined as 4 nM in data set [2], 4 nM in [5] and 3.1 nM in data set [7].
Consider `CS(=O)(=O)NC[C@@H]1CCC[C@@]2(S(=O)(=O)c3ccc(Cl)cc3)c3c(F)ccc(F)c3OC[C@@H]12`, for which the IC50 in data set [2] was 2 nM; in [5] it was 2 nM; in data set [7], 2.5 nM.

The values are drawn from ChEMBL document CHEMBL1158621, “Tricyclic sulfones as orally active gamma-secretase inhibitors: synthesis and structure-activity relationship studies” (Bioorg Med Chem Lett, 2010).
